These results are taken from ChEMBL document CHEMBL2163301, “Substrates for efficient fluorometric screening employing the NAD-dependent sirtuin 5 lysine deacylase (KDAC) enzyme” (J Med Chem, 2012).

Sequence of NAD-dependent protein deacylase sirtuin-5, mitochondrial (Q9NXA8 whole entry): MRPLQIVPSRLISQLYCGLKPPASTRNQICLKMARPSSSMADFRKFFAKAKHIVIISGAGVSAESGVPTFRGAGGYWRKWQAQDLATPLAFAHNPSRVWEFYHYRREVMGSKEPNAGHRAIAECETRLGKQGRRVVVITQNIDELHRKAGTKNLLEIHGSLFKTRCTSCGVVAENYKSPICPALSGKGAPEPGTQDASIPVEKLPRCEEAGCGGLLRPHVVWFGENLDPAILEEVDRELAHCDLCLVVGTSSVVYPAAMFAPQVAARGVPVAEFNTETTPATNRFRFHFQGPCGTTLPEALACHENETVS

The test addresses NAD-dependent protein deacylase sirtuin-5, mitochondrial (Homo sapiens, UniProt Q9NXA8). Briefly: Inhibition of SIRT5. The gist of the method:
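Recombinant SIRT5 at 50 ng/well (~30 nM, 50 μL) with succinyllysine AMC substrate and NAD in Tris-Cl pH 8.0/BSA buffer. Inhibitor dilutions were prepared in assay buffer from DMSO stocks. IC50 from nonlinear regression of dose–response, two assays in duplicate.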
What is called IC50 is the concentration at which inhibition is half-maximal. The compound `O=C(O)CCCc1ccccc1` showed an IC50 of more than 100 µM.

In turn, `N#C/C(=C\c1ccc(-c2cc(Cl)ccc2Cl)o1)C(=O)Nc1cccc2ncccc12` came in with an IC50 of more than 100 µM.

Compound `CC(NC(=O)c1ccccc1/N=C/c1c(O)ccc2ccccc12)c1ccccc1` (centres undefined) [SIRTINOL] returned an IC50 of more than 100 µM. Compound `O=C(CCCCCCC(=O)Nc1ccccc1)NO` [VORINOSTAT] yielded a concentration for half-maximal inhibition (IC50) of more than 100 µM.
